Ends that are not written are not given here.
Columns and labels:
Antiserum 8684 = assay: GRP18-27gly #8684 RIA cross-reactivity; type: binding, rabbit; details: 125I-labeled GRP-gly tracer; GRP18-27gly standard
NCI-N417 cells = assay: Phospholipase C / [3H]IP stimulation in SCLC cells NCI-N417; type: cell-based, human; details: 0.1 uM peptide alone, 37C, 60 min, mean ± SEM, at least 4 experiments
Method in brief: (§1)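 SCLC suspension cells (1 × 10^6 cells/ml) were labelled 24 h at 37C with myo-[2-3H]inositol in RPMI with 2% FBS. Cells were washed, held 10 min in PBS pH 7.0 with 20 mM LiCl, then resuspended in HEPES pH 7.4 buffer with LiCl, EGTA, glucose and BSA. Peptide exposure was 60 min at 37C, stopped with ice-cold HCl/methanol. Total [3H]IP was eluted from anion-exchange resin and counted by scintillation; values are expressed as experimental/control.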

NCI-H209 cells = assay: Phospholipase C / [3H]IP stimulation in SCLC cells NCI-H209; type: cell-based, human; details: 0.1 uM peptide alone, 37C, 60 min, mean ± SEM, at least 4 experiments
NCI-H69 cells = assay: Phospholipase C / [3H]IP stimulation in SCLC cells NCI-H69; type: cell-based, human; details: 0.1 uM peptide alone, 37C, 60 min, mean ± SEM, at least 4 experiments
NCI-N592 cells = assay: Phospholipase C / [3H]IP stimulation in SCLC cells NCI-N592; type: cell-based, human; details: 0.1 uM peptide alone, 37C, 60 min, mean ± SEM, at least 4 experiments
Method in brief: as §1

Compound	cross-reactivity with antiserum 8684 (Antiserum 8684)	Phospholipase C activity, Experimental/control (NCI-N417 cells)	Phospholipase C activity, Experimental/control (NCI-H209 cells)	Phospholipase C activity, Experimental/control (NCI-H69 cells)	Phospholipase C activity, Experimental/control (NCI-N592 cells)
GRP18-27: amidated GRP18-27; differs from bombesin by a Gln to His substitution at position 20	60%	–	–	–	–
CSCC[C@H](NC(=O)[C@H](CC(C)C)NC(=O)[C@H](Cc1c[nH]cn1)NC(=O)CNC(=O)[C@@H](NC(=O)[C@H](C)NC(=O)[C@H](Cc1c[nH]c2ccccc12)NC(=O)[C@H](Cc1c[nH]cn1)NC(=O)[C@H](CC(N)=O)NC(=O)CNC(=O)[C@H](CCCNC(=N)N)NC(=O)[C@@H]1CCCN1C(=O)[C@H](Cc1ccc(O)cc1)NC(=O)[C@H](CCSC)NC(=O)[C@H](CCCCN)NC(=O)[C@@H](NC(=O)[C@H](CC(C)C)NC(=O)[C@@H](NC(=O)[C@@H](NC(=O)CNC(=O)CNC(=O)CNC(=O)[C@H](C)NC(=O)[C@@H]1CCCN1C(=O)[C@H](CC(C)C)NC(=O)[C@@H]1CCCN1C(=O)[C@@H](N)C(C)C)[C@@H](C)O)C(C)C)[C@@H](C)O)C(C)C)C(N)=O [GRP, gastrin releasing peptide]	–	1.03±0.01	1.11±0.04	1.23±0.07	1.03±0.04
[D-Phe^6, β-Ala^11, Phe^13, Nle^14] Bn(6-14)	–	3.14±0.34	1.17±0.03	1.31±0.04	1.05±0.04
bombesin	less than 1%	–	–	–	–
GRP1-27: amidated form of gastrin releasing peptide 1-27 (VPLPAGGGTVLTKMYPRGNHWAVGHLM-NH2; UniProt P07492 24-50, looked up)	60%	–	–	–	–
